Experimental data taken from PubChem BioAssay.
Active and inactive are the calls of the source.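 The calls were made as follows, unless noted: active = visual image review flags a hit and inhibition of aggregation exceeds 20%; inconclusive = visual hit but inhibition at or below 20%; inactive = no hit on visual image review.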

Columns and labels:
[1] = inhibitors of TNFa-induced NFkB p65 translocation, primary screen, imaging, HUVEC, MLSMR starter and 10KST1 sets (AID 438;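 active = inhibition above 20% together with a positive visual image hit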;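 also: compound added about 3h40 before a 20 min TNFalpha stimulation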;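 as to inhibition: signal is the nuclear over cytoplasmic p65 intensity ratio per well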); conditions: HUVEC TNFa-induced p65 nuclear translocation; cell count: measured here: nuclei count (cytotoxicity indicator), at 2.08 µM; inhibition: at 2 µM, stronger effect = higher value, 0% TNFa-plus-vehicle, 100% no-TNFa wells
[2] = inhibitors of mutant huntingtin aggregation, primary screen, imaging, exon1htt(103Q)mCFP cells, high-content imaging (AID 483); conditions: exon1htt(103Q)mCFP cell line, aggregate imaging, at 2 µM; inhibition of aggregation: stronger effect = higher value; nuclei count: measured here: cell count, toxicity;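 also: compound exposure lasted 3 days before fixation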;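 as to nuclei count: percent of the per-plate median nuclei count of sample wells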
[3] = inhibitors of E-selectin induction by TNFa, primary screen, imaging, HUVEC, immunofluorescence, MLSMR starter and 10KST1 sets (AID 487;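 active = visually confirmed hit in the image check and inhibition above 20%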;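 as to inhibition: signal is fraction of cell area covered by stained E-selectin grains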;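 as to nuclei count: 100% = median nuclei count of all wells on the same plate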); conditions: HUVEC TNFalpha-induced E-selectin immunofluorescence imaging, at 2 µM; inhibition: stronger effect = higher value; nuclei count: measured here: cell number, toxicity
[4] = molecular target: Voltage-gated potassium channel subunit beta-2 (Rattus norvegicus) (UniProt P62483); assay: KvBeta enzyme negative modulators, primary screen, biochemical, NADPH fluorescence (AID 622;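 active = fluorescence slope higher than the sample average by over 3 SD, cut at about -0.22 in these data, passing the limit was not always enough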;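 also: slope of raw intensity against log time taken from 70 to 1610 s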); conditions: recombinant KvBeta, 4-cyanobenzaldehyde reduction, at 10 µM, stronger effect = higher value
[5] = molecular target: Voltage-gated potassium channel subunit beta-2 (Rattus norvegicus) (UniProt P62483); assay: KvBeta positive modulators, primary screen, biochemical, NADPH fluorescence (AID 623;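 active = NADPH fluorescence slope more negative than the mean of all samples by about 3 SD, 99.7% confidence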;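 also: fluorescence intensity change per second fitted from 20 to 320 s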); conditions: Recombinant KvBeta, NADPH fluorescence decrease slope, 10 min; at 10 µM; stronger effect = lower value
[6] = molecular target: Muscarinic acetylcholine receptor M4 (Homo sapiens) (UniProt P08173); assay: compounds altering M4/GIRK thallium flux, either direction, primary screen, M4 allosteric agonist project, cell-based, HEK293 M4/GIRK, BTC-AM (AID 625;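 active = fluorescence slope after compound addition differing from the mean of all tested samples at 99.7% confidence, mostly higher but some lower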;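 also: thallium influx through GIRK channels coupled to M4 in HEK293 cells with BTC-AM dye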); conditions: at 10 µM, actives lie on both sides
Procedure, shortened: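 assay system = HEK293 cells with M4 receptor and GIRK channels | medium = pH 7.3 thallium assay buffer | doses = 10 µM final, single point | timing = cells overnight at 37 °C, BTC-AM loading 1 h, reads 2 min total | signal = BTC-AM fluorescence, 1 Hz kinetic reads | read-out = post-addition slope, 15–24 s, of baseline-normalized fluorescence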

[7] = inhibitors of Sendai virus-induced IRF3 signaling, primary screen, TLR/RLR signaling modifier project, cell-based, Sendai virus stimulus, luciferase, 10K MLSCN set (AID 602276;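 active = inhibition at or above 50% at 10 µM; inactive = inhibition below 50%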;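 also: firefly luciferase from ISG56 promoter only with Renilla not read in this screen; 0% = Sendai virus plus DMSO and 100% = medium plus DMSO without virus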); conditions: HEK293 RL24 IRF3 luciferase reporter, at 10 µM, stronger effect = higher value
[8] = inhibitors of poly I:C-induced TLR3 signaling, primary screen, cell-based, poly I:C stimulus, luciferase, 10K MLSCN set (AID 602277;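 active = inhibition of the reporter signal at or above 50%; inactive = inhibition below 50%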); conditions: HEK293-TLR3 RL24 IRF3 luciferase reporter, at 10 µM, stronger effect = higher value

Voltage-gated potassium channel subunit beta-2 (Rattus norvegicus), sequence (P62483 whole entry, looked up): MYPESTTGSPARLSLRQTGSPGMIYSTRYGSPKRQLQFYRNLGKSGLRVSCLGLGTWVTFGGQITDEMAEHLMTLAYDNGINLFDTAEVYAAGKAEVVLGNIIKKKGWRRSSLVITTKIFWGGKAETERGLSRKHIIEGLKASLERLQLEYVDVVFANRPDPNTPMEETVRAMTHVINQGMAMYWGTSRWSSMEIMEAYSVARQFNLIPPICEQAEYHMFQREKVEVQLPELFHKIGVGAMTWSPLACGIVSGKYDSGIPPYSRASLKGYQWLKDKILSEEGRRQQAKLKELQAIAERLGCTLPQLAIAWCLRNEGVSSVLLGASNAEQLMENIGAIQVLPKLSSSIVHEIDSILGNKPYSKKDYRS
Muscarinic acetylcholine receptor M4 (Homo sapiens), sequence (P08173 whole entry, looked up): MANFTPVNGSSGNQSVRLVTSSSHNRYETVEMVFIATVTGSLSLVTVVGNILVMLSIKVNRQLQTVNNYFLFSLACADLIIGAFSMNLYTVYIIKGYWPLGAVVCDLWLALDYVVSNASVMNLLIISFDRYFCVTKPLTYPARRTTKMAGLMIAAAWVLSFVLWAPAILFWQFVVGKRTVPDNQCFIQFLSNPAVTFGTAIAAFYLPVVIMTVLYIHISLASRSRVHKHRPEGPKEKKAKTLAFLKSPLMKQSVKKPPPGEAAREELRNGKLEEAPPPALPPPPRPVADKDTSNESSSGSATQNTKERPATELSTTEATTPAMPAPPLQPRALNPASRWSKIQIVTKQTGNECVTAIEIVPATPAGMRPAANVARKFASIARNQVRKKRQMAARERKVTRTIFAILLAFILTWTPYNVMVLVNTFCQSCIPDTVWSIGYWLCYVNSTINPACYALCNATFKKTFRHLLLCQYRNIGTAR

CCOCCCNC(=O)c1c[nH]c2ccc(S(=O)(=O)Nc3cccc(OC)c3)cc2c1=O
cell count [1]: 337
inhibition [1]: -3.1% (inactive)
inhibition of aggregation [2]: -12.3% (inactive)
nuclei count [2]: 99.2%
inhibition [3]: -85.4% (inactive)
nuclei count [3]: 105%
fluorescence slope [4]: -0.599 (inactive)
NADPH fluorescence slope [5]: -3.6e-05 (inactive)
fluorescence slope [6]: 0.00605 (inactive)
inhibition [7]: 0.375% (inactive)
inhibition [8]: 0.559% (inactive)

CCCN(S(=O)(=O)c1ccc(OCC)cc1)S(=O)(=O)c1cccs1
cell count [1]: 457
inhibition [1]: 7.4% (inactive)
inhibition of aggregation [2]: -7.2% (inactive)
nuclei count [2]: 109%
inhibition [3]: -52.8% (inactive)
nuclei count [3]: 101%
fluorescence slope [4]: -0.481 (inactive)
NADPH fluorescence slope [5]: 0.0001 (inactive)
fluorescence slope [6]: 0.00646 (inactive)
inhibition [7]: -4.95% (inactive)
inhibition [8]: 2.38% (inactive)

COc1ccc(C2CC(c3ccc(Cl)cc3)Nc3nc(NC(=O)c4ccco4)nn32)cc1 (centres undefined)
cell count [1]: 574
inhibition [1]: -11.9% (inactive)
inhibition of aggregation [2]: -6.2% (inactive)
nuclei count [2]: 98.1%
inhibition [3]: 27.9% (inactive)
nuclei count [3]: 91.8%
fluorescence slope [4]: -0.427 (inactive)
NADPH fluorescence slope [5]: -6.7e-05 (inactive)
fluorescence slope [6]: 0.00611 (inactive)
inhibition [7]: 14.1% (inactive)
inhibition [8]: 24.6% (inactive)

O=C(CSc1nc(-c2ccco2)cc(C(F)(F)F)n1)N1CCCc2ccccc21
cell count [1]: 700
inhibition [1]: 0% (inactive)
inhibition of aggregation [2]: 3.1% (inactive)
nuclei count [2]: 104%
inhibition [3]: -20.9% (inactive)
nuclei count [3]: 114%
fluorescence slope [4]: -0.585 (inactive)
NADPH fluorescence slope [5]: -2.5e-05 (inactive)
fluorescence slope [6]: 0.00488 (inactive)
inhibition [7]: 19% (inactive)
inhibition [8]: 13.4% (inactive)

CN1CCN(S(=O)(=O)c2ccc(Sc3nnc(-c4cccs4)n3-c3ccccc3)nc2)CC1
cell count [1]: 603
inhibition [1]: -11% (inactive)
inhibition of aggregation [2]: -9% (inactive)
nuclei count [2]: 104%
inhibition [3]: -140% (inactive)
nuclei count [3]: 142%
fluorescence slope [4]: -0.245 (inactive)
NADPH fluorescence slope [5]: -2e-05 (inactive)
fluorescence slope [6]: 0.00549 (inactive)
inhibition [7]: 1.81% (inactive)
inhibition [8]: 4.54% (inactive)

COC(=O)c1ccc(CNC(=O)COc2ccccc2Br)o1
cell count [1]: 712
inhibition [1]: -13.6% (inactive)
inhibition of aggregation [2]: -7.2% (inactive)
nuclei count [2]: 110%
inhibition [3]: 0.2% (inactive)
nuclei count [3]: 81.7%
fluorescence slope [4]: -0.556 (inactive)
NADPH fluorescence slope [5]: -8.6e-06 (inactive)
fluorescence slope [6]: 0.00463 (inactive)
inhibition [7]: 5.53% (inactive)
inhibition [8]: 1.32% (inactive)

CCCCN(c1ccccc1)S(=O)(=O)c1ccc2c(c1)CCN2C(=O)CCC(=O)O
cell count [1]: 648
inhibition [1]: 1.3% (inactive)
inhibition of aggregation [2]: 7.8% (inactive)
nuclei count [2]: 112%
inhibition [3]: -65.5% (inactive)
nuclei count [3]: 117%
fluorescence slope [4]: -0.526 (inactive)
NADPH fluorescence slope [5]: 5.3e-05 (inactive)
fluorescence slope [6]: 0.00543 (inactive)
inhibition [7]: 22.6% (inactive)
inhibition [8]: 99.4% (active)

CCCn1c2c(c(O)c(C(=O)Nc3ccc(C)cn3)c1=O)CCCC2
cell count [1]: 483
inhibition [1]: 9.8% (inactive)
inhibition of aggregation [2]: -6.3% (inactive)
nuclei count [2]: 96.3%
inhibition [3]: -7.5% (inactive)
nuclei count [3]: 91.3%
fluorescence slope [4]: -0.546 (inactive)
NADPH fluorescence slope [5]: -6e-05 (inactive)
fluorescence slope [6]: 0.00777 (inactive)
inhibition [7]: 6.86% (inactive)
inhibition [8]: 10.7% (inactive)

O=C(O)C1CCCN1C(=O)Nc1ccc(F)cc1 (centres undefined)
cell count [1]: 543
inhibition [1]: -32.6% (inactive)
inhibition of aggregation [2]: 13.6% (inactive)
nuclei count [2]: 91.3%
inhibition [3]: -32.7% (inactive)
nuclei count [3]: 98.5%
fluorescence slope [4]: -0.301 (inactive)
NADPH fluorescence slope [5]: -4.9e-05 (inactive)
fluorescence slope [6]: 0.00613 (inactive)
inhibition [7]: 8.17% (inactive)
inhibition [8]: 10.2% (inactive)

C=CCn1cc(C(=O)NCCOC)c(=O)c2cc(S(=O)(=O)N(CC)CC)ccc21
cell count [1]: 580
inhibition [1]: -15.8% (inactive)
inhibition of aggregation [2]: 7.1% (inactive)
nuclei count [2]: 81.2%
inhibition [3]: -11.3% (inactive)
nuclei count [3]: 115%
fluorescence slope [4]: -0.607 (inactive)
NADPH fluorescence slope [5]: 1.4e-05 (inactive)
fluorescence slope [6]: 0.00635 (inactive)
inhibition [7]: 7.34% (inactive)
inhibition [8]: 17.4% (inactive)

COc1cccc(OCC(O)CN2CCN(CCO)CC2)c1 (centres undefined)
cell count [1]: 383
inhibition [1]: -1% (inactive)
inhibition of aggregation [2]: -24.6% (inactive)
nuclei count [2]: 105%
inhibition [3]: -46.4% (inactive)
nuclei count [3]: 102%
fluorescence slope [4]: -0.475 (inactive)
NADPH fluorescence slope [5]: -0.000292 (inactive)
fluorescence slope [6]: 0.00352 (inactive)
inhibition [7]: 8.25% (inactive)
inhibition [8]: 13.5% (inactive)

CN(C=O)CP(=O)(O)CCN1CCCC1=O
cell count [1]: 447
inhibition [1]: 7% (inactive)
inhibition of aggregation [2]: 19.4% (inactive)
nuclei count [2]: 90.6%
inhibition [3]: 27% (inactive)
nuclei count [3]: 106%
fluorescence slope [4]: -0.589 (inactive)
NADPH fluorescence slope [5]: -5.8e-05 (inactive)
fluorescence slope [6]: 0.00412 (inactive)
inhibition [7]: 14.6% (inactive)
inhibition [8]: 25.4% (inactive)

COc1ccc(CN2C(=O)CN=C2Nc2ccc(C)cc2C)cc1
cell count [1]: 809
inhibition [1]: -7.5% (inactive)
inhibition of aggregation [2]: -10.3% (inactive)
nuclei count [2]: 122%
inhibition [3]: -3.6% (inactive)
nuclei count [3]: 95.6%
fluorescence slope [4]: -0.555 (inactive)
NADPH fluorescence slope [5]: 6.9e-05 (inactive)
fluorescence slope [6]: 0.00584 (inactive)
inhibition [7]: 16.8% (inactive)
inhibition [8]: 23% (inactive)

Cc1ccc(NC(=O)Cn2cccc2)cc1Cl
cell count [1]: 655
inhibition [1]: -12.9% (inactive)
inhibition of aggregation [2]: 7% (inactive)
nuclei count [2]: 115%
inhibition [3]: -4.1% (inactive)
nuclei count [3]: 103%
fluorescence slope [4]: -0.324 (inactive)
NADPH fluorescence slope [5]: -5.7e-05 (inactive)
fluorescence slope [6]: 0.00925 (inactive)
inhibition [7]: 8.59% (inactive)
inhibition [8]: -12.8% (inactive)

CCn1nnnc1SCC(=O)Nc1nnc(C(C)C)s1
cell count [1]: 324
inhibition [1]: -3% (inactive)
inhibition of aggregation [2]: 21.9% (inactive)
nuclei count [2]: 96.2%
inhibition [3]: 1% (inactive)
nuclei count [3]: 116%
fluorescence slope [4]: -0.361 (inactive)
NADPH fluorescence slope [5]: -4.7e-05 (inactive)
fluorescence slope [6]: 0.0049 (inactive)
inhibition [7]: 5.57% (inactive)
inhibition [8]: -1.53% (inactive)

CCn1c(C(=O)OC)cc2c1ccn2-c1ccc(F)cc1
cell count [1]: 648
inhibition [1]: -2.6% (inactive)
inhibition of aggregation [2]: 25% (inactive)
nuclei count [2]: 99.6%
inhibition [3]: -86.1% (inactive)
nuclei count [3]: 105%
fluorescence slope [4]: -0.61 (inactive)
NADPH fluorescence slope [5]: -2e-05 (inactive)
fluorescence slope [6]: 0.00586 (inactive)
inhibition [7]: -52.7% (inactive)
inhibition [8]: -96.4% (inactive)

CCCCC(NC(C)=O)c1nc2ccccc2n1CCC (centres undefined)
cell count [1]: 294
inhibition [1]: -3.7% (inactive)
inhibition of aggregation [2]: 24.6% (inactive)
nuclei count [2]: 82.4%
inhibition [3]: 37.8% (inactive)
nuclei count [3]: 94.3%
fluorescence slope [4]: -0.454 (inactive)
NADPH fluorescence slope [5]: -2.6e-05 (inactive)
fluorescence slope [6]: 0.00541 (inactive)
inhibition [7]: 22.7% (inactive)
inhibition [8]: 16.8% (inactive)

Cc1oc2c(CN3CCCC3)c(O)ccc2c(=O)c1-c1ccccc1
cell count [1]: 243
inhibition [1]: 3.8% (inactive)
inhibition of aggregation [2]: 6.5% (inactive)
nuclei count [2]: 96.3%
inhibition [3]: -46% (inactive)
nuclei count [3]: 97.7%
fluorescence slope [4]: -0.0276 (active)
NADPH fluorescence slope [5]: 8.9e-06 (inactive)
fluorescence slope [6]: 0.00581 (inactive)
inhibition [7]: 14% (inactive)
inhibition [8]: 24.5% (inactive)

CC(C)N(C=O)C1(C(=O)NC2CCCCC2)CCCCC1
cell count [1]: 584
inhibition [1]: -6.3% (inactive)
inhibition of aggregation [2]: 15.2% (inactive)
nuclei count [2]: 114%
inhibition [3]: -9.4% (inactive)
nuclei count [3]: 113%
fluorescence slope [4]: -0.551 (inactive)
NADPH fluorescence slope [5]: -4.6e-06 (inactive)
fluorescence slope [6]: 0.00567 (inactive)
inhibition [7]: 10.2% (inactive)
inhibition [8]: 13.5% (inactive)
